TRPC4 block = TRPC4 (mouse) channel inhibition. Q9QUQ5. B-score at 10 µM. HEK293 TRPC4beta/mu-opioid, DAMGO-evoked Fluo4 calcium flux; stronger effect = lower value. AID 2247. actives 0.39% (n = 300,000);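 active = B-score over 3 SD under the library average, no early fluorescence shift, positive overall ratio signal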
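System: stable TRPC4beta/mu-opioid receptor HEK293 cells; Dosing: single-point compound dosing; Measured by: Fluo4 Ca2+ flux fluorescence; Read-out basis: per-well B score of integrated baseline-normalized Fluo4 ratio.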
TRPC4 act = opens the mouse TRPC4 cation channel. actives 0.49% (n = 310,000). Q9QUQ5. HEK293 TRPC4beta/mu-opioid, Fluo4 calcium fluorescence; stronger effect = higher value. B-score at 10 µM;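 active = B-score above 5 SD of library B-scores, and initial fluorescence ratio not above library mean plus 5 SD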;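 note: positive B-score marks a calcium rise read as TRPC4 activation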
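Test system: HEK293 cells stably co-expressing mouse TRPC4beta and mu-opioid receptor | Schedule: Fluo4 dye loading 45 min at room temperature, 110 s recording | Measured by: Kinetic Fluo4 calcium fluorescence, 5 s baseline at 1 Hz | Evaluation: B score of integrated ratio | Controls: Buffer (low) and maximal DAMGO (high)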
TRPC6 inh = mouse TRPC6 channel inhibition; Q61143; HEK293-TRPC6, membrane potential dye, ACh-evoked depolarization; stronger effect = lower value; B-score at 10 µM; actives 1.1% (n = 310,000); AID 2553;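 active = B-score under library mean minus 3 SD, initial fluorescence not abnormally high, positive integrated signal ratio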;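 note: B-score derived from integrated fluorescence ratio over the kinetic read; more negative B-score means stronger inhibition of depolarization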
TRPC4 PAM = allosteric potentiators of mouse TRPC4 channel. Q9QUQ5. HEK293 TRPC4beta/mu-opioid, DAMGO EC20, Fluo-4 Ca2+ flux; stronger effect = higher value. B-score at 10 µM. actives 0.42% (n = 310,000);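 active = B-score of calcium response area above 5 SD of library B-scores, with initial fluorescence ratio within 5 SD of library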;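 note: B-score of integrated fluorescence ratio over time as area under calcium response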
TRPC6 act = mouse TRPC6 channel activation; actives 0.13% (n = 310,000); HEK293-TRPC6 membrane potential dye fluorescence; stronger effect = higher value; AID 2550; Q61143; B-score at 10 µM;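 active = B-score of the integrated fluorescence ratio above library mean plus 3 SD, and starting fluorescence ratio within library mean plus 5 SD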;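 note: higher score means more depolarization so channel activation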
* hit, by the source's call; i = inactive. Only some compounds are listed: those with a hit (about 2.3% of all), similar ones and a draw of the others.

SMILES	TRPC4 block	TRPC4 act	TRPC6 inh	TRPC4 PAM	TRPC6 act
Oc1ccc(Cl)cc1Nc1nc(NCC2CCCO2)c2ccccc2n1 (centres undefined)	i	i	i	i	i
CCN(CC)S(=O)(=O)c1ccc(OC(C)C)c(NC(=O)C2=COCCO2)c1	i	i	i	i	i
Nc1[nH]n2c(=O)cc(-c3ccccc3)nc2c1N=Nc1ccc(S(N)(=O)=O)cc1	i	i	i	i	i
CCC(=O)N1CCc2cc(Br)cc(S(=O)(=O)NCCCN(C)Cc3ccccc3)c21	i	82*	i	40*	i
CCOC(=O)CSc1nc2c(sc(=S)n2-c2ccccc2OC)c(=O)n1-c1ccccc1OC	i	i	i	i	i
CC(=O)NC(=S)Nc1ccc(S(=O)(=O)Nc2ncccn2)cc1	i	i	i	i	i
COc1cc(CNc2ccc3[nH]c(=O)[nH]c3c2)ccc1OCc1ccccc1Cl	i	i	i	12*	i
CCOc1ccccc1NC(=O)CN(c1ccc(OC)cc1)S(=O)(=O)c1c(C)[nH]c(=O)[nH]c1=O	i	i	i	20*	i
O=S(=O)(c1ccc(Cl)cc1)N1CCN(C(=S)NCC2CCCO2)CC1 (centres undefined)	i	i	i	i	i
OCCNCc1cc(Br)ccc1OCc1ccc(Cl)cc1Cl	-8*	i	i	i	i
COC(=O)C1CCN(Cc2cn(-c3ccccc3)nc2-c2ccc3c(c2)OCO3)CC1	i	83*	i	i	i
CCCCNC(=O)CCC(=O)Nc1ccc2nc(N3CCOCC3)cc(C)c2c1	i	i	i	i	i
CCOC(=O)N1CCC(n2c(SCC(=O)OCc3ccccc3)nc3ccsc3c2=O)CC1	i	i	i	i	i
O=C(COC(=O)Cn1cnc2ccccc2c1=O)Nc1ccc(Cl)cc1	i	i	i	i	i
Cc1cccc(CN2CCCC(C(=O)Nc3ccccc3Oc3cccnc3)C2)c1 (centres undefined)	-6*	i	i	i	i
CCCN(CCC)CCCNC(=O)CCNS(=O)(=O)c1ccc(Br)cc1	i	76*	i	i	i
O=C(NC(=S)Nc1ccccc1Br)c1ccco1	i	i	i	i	i
O=C1C(Cl)=C(Nc2cccc(O)c2)C(=O)N1Cc1ccccc1	i	i	i	74*	i
CN1CCCCC1CCN1c2ccccc2Sc2ccc(S(C)=O)cc21 (centres undefined)	i	i	-7.5*	i	i
Cc1cc(C)n(-c2ccc(NC(=O)C3CCCCN3Cc3cccc4c3OCO4)cc2)n1 (centres undefined)	i	i	i	i	i
CC(Oc1ccc(C(=O)c2ccccc2)cc1)C(=O)Nc1ccc(S(N)(=O)=O)cc1 (centres undefined)	i	58*	i	i	i
CN(C)CCCNc1ncnc2c1cnn2-c1ccccc1	i	i	i	25*	i
CC(=O)c1ccc(N2CCN(C(=O)C(=O)c3c(C)[nH]c4ccccc34)CC2)cc1	i	i	i	10*	i
C=CCn1c(CCNC(=O)C(C)(C)C)nc2ccccc21	i	146*	i	i	i
CC1CC(C)CN(CCCNC(=O)COc2cc(=O)n(C)c3ccccc23)C1 (centres undefined)	i	85*	i	10*	i
SMILES	TRPC4 block	TRPC4 act	TRPC6 inh	TRPC4 PAM	TRPC6 act
Cc1ccc(OCCCc2c(C)n[nH]c2C)cc1	i	i	i	i	i
C1=CC2=NC34CCCCC3CC3=C(CCCC3)N4C2=CC1=NC1CCCCC1 (centres undefined)	i	i	i	i	i
COc1ccc(C(C(=O)NCC2CCCO2)N(Cc2cccs2)C(=O)c2snc(C(N)=O)c2N)cc1 (centres undefined)	i	i	i	i	i
COC(=O)c1cc(C(=O)c2c(C)cc3ccccn23)cc([N+](=O)[O-])c1	i	i	i	i	i
NC(=O)c1nsc(C(=O)N(Cc2ccco2)C(C(=O)NCc2ccccc2)c2ccc(O)cc2)c1N (centres undefined)	-8*	i	i	i	i
O=C(NCC(=O)N1CCN(c2ccccc2)CC1)c1ccc(Br)o1	i	i	i	i	i
O=C(Nc1nnc(-c2ccccc2)o1)c1ccc(Cl)cc1	i	48*	i	i	i
COc1ccc(Br)cc1CN1CCCC(C(=O)N2CCCCCC2)C1 (centres undefined)	-6*	i	i	i	i
COc1ccc(N2C(=O)C3CCCN3C2c2cc(OC)c(OC)c(OC)c2)cc1 (centres undefined)	i	i	i	i	i
CC1=C/C(=C\C=C(C#N)C#N)N(C)c2ccccc21	i	i	i	i	i
CC(CCOS(N)(=O)=O)c1ccccc1 (centres undefined)	i	i	i	i	i
c1ccc(-c2cnc(SCCN3CCOCC3)n2CC2CCCO2)cc1 (centres undefined)	-5*	i	i	i	i
COc1ccc(N(C(=O)Cn2nnc3ccccc32)C(C(=O)NCc2ccco2)c2ccncc2)cc1 (centres undefined)	i	i	i	i	i
O=C(NCc1ccc(Cl)cc1)c1cccc2c1C(=O)N(CC1CCCO1)C2 (centres undefined)	i	i	i	i	i
CC(C)(C)c1ccc(-c2nc3cc(N)ccc3o2)cc1	i	i	i	18*	i
O=c1[nH]c(C2CCN(S(=O)(=O)c3ccccc3)CC2)nc2c1nnn2Cc1c(F)cccc1Cl	i	i	i	i	i
COc1ccc(NC(=O)CSc2nnc(CN3CCOCC3)n2C)cc1Cl	i	i	i	i	i
CN(C)CCN1C(=O)C2C(C(=O)Nc3cc(Cl)cc(Cl)c3)C3C=CC2(O3)C1C(=O)NC1CCCCC1 (centres undefined)	-7*	i	i	i	i
N#C/C(C(N)=O)=C1/CCCN1Cc1ccccc1	i	i	i	i	i
CCOc1ccccc1N(C(=O)c1snc(C(N)=O)c1N)C(C(=O)NCc1ccccc1)c1ccc(O)cc1 (centres undefined)	-9*	i	i	i	i
COc1ccc(OC2CCN(S(=O)(=O)c3ccc(C(C)=O)cc3)CC2)cc1	i	i	i	i	i

Screening results deposited in PubChem by Johns Hopkins Ion Channel Center.
